Reference: ChEMBL document CHEMBL1287651, “Synthesis and in vitro antibacterial activity of fluoroquinolone derivatives containing 3-(N'-alkoxycarbamimidoyl)-4-(alkoxyimino) pyrrolidines” (2010)
Values after ≈ are worked out from the molar mass of the structure shown.

Legend:
Assay type in all cases: functional
[1] = test system: Staphylococcus aureus; test: Antibacterial activity against Staphylococcus aureus ATCC […] after 18 to 24 hrs by twofold serial dilution method
How it was run: (§1)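 MIC determined by the standard twofold serial dilution method on agar media, screening against Gram-positive and Gram-negative strains. Levofloxacin and gemifloxacin were run alongside as reference drugs.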

[2] = test system: Staphylococcus aureus; test: Antibacterial activity against methicillin-resistant Staphylococcus aureus 08-1 after 18 to 24 hrs by twofold serial dilution method
How it was run: (§2)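 Standard twofold serial agar dilution method on agar media for MIC determination. Screened against representative Gram-positive and Gram-negative strains. Levofloxacin and GMFX served as control drugs.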

[3] = test system: Staphylococcus aureus; test: Antibacterial activity against methicillin-sensitive Staphylococcus aureus 08-2 after 18 to 24 hrs by twofold serial dilution method; how it was run: as §2
[4] = test system: Staphylococcus epidermidis; test: Antibacterial activity against methicillin-resistant Staphylococcus epidermidis 09-2 after 18 to 24 hrs by twofold serial dilution method; how it was run: as §2
[5] = test system: Staphylococcus epidermidis; test: Antibacterial activity against methicillin-resistant Staphylococcus epidermidis 09-3 after 18 to 24 hrs by twofold serial dilution method; how it was run: as §2
[6] = test system: Staphylococcus epidermidis; test: Antibacterial activity against methicillin-resistant Staphylococcus epidermidis 09-4 after 18 to 24 hrs by twofold serial dilution method; how it was run: as §2
[7] = test system: Staphylococcus epidermidis; test: Antibacterial activity against methicillin-sensitive Staphylococcus epidermidis 09-3 after 18 to 24 hrs by twofold serial dilution method; how it was run: as §2
[8] = test system: Staphylococcus epidermidis; test: Antibacterial activity against methicillin-sensitive Staphylococcus epidermidis 09-6 after 18 to 24 hrs by twofold serial dilution method; how it was run: as §2
[9] = test system: Streptococcus pneumoniae; test: Antibacterial activity against Streptococcus pneumoniae 08-2 after 18 to 24 hrs by twofold serial dilution method; how it was run: as §1
[10] = test system: Streptococcus pneumoniae; test: Antibacterial activity against Streptococcus pneumoniae 08-4 after 18 to 24 hrs by twofold serial dilution method; how it was run: as §1
[11] = test system: Enterococcus faecium; test: Antibacterial activity against Enterococcus faecium 08-2 after 18 to 24 hrs by twofold serial dilution method; how it was run: as §1
[12] = test system: Enterococcus faecium; test: Antibacterial activity against Enterococcus faecium 08-7 after 18 to 24 hrs by twofold serial dilution method; how it was run: as §1
[13] = test system: Enterococcus faecalis; test: Antibacterial activity against Enterococcus faecalis 08-10 after 18 to 24 hrs by twofold serial dilution method; how it was run: as §1
[14] = test system: Enterococcus faecalis; test: Antibacterial activity against Enterococcus faecalis 08-12 after 18 to 24 hrs by twofold serial dilution method; how it was run: as §1
[15] = test system: Escherichia coli; test: Antibacterial activity against Escherichia coli ATCC 25922 after 18 to 24 hrs by twofold serial dilution method; how it was run: as §1
[16] = test system: Escherichia coli; test: Antibacterial activity against Escherichia coli 08-21 after 18 to 24 hrs by twofold serial dilution method; how it was run: as §1
[17] = test system: Escherichia coli; test: Antibacterial activity against Escherichia coli 08-22 after 18 to 24 hrs by twofold serial dilution method; how it was run: as §1
[18] = test system: Klebsiella pneumoniae; test: Antibacterial activity against Klebsiella pneumoniae 09-21 after 18 to 24 hrs by twofold serial dilution method; how it was run: as §1
[19] = test system: Klebsiella pneumoniae; test: Antibacterial activity against Klebsiella pneumoniae 09-22 after 18 to 24 hrs by twofold serial dilution method; how it was run: as §1
[20] = test system: Klebsiella pneumoniae; test: Antibacterial activity against Klebsiella pneumoniae 09-23 after 18 to 24 hrs by twofold serial dilution method; how it was run: as §1
[21] = test system: Pseudomonas aeruginosa; test: Antibacterial activity against Pseudomonas aeruginosa ATCC 27853 after 18 to 24 hrs by twofold serial dilution method; how it was run: as §1
[22] = test system: Pseudomonas aeruginosa; test: Antibacterial activity against Pseudomonas aeruginosa 09-32 after 18 to 24 hrs by twofold serial dilution method; how it was run: as §1
[23] = test system: Pseudomonas aeruginosa; test: Antibacterial activity against Pseudomonas aeruginosa 09-33 after 18 to 24 hrs by twofold serial dilution method; how it was run: as §1
[24] = test system: Pseudomonas aeruginosa; test: Antibacterial activity against Pseudomonas aeruginosa 09-34 after 18 to 24 hrs by twofold serial dilution method; how it was run: as §1
[25] = test system: Pseudomonas aeruginosa; test: Antibacterial activity against Pseudomonas aeruginosa 09-35 after 18 to 24 hrs by twofold serial dilution method; how it was run: as §1

SMILES	MIC [1] [mg/L]	MIC [2] [mg/L]	MIC [3] [mg/L]	MIC [4] [mg/L]	MIC [5] [mg/L]	MIC [6] [mg/L]	MIC [7] [mg/L]	MIC [8] [mg/L]	MIC [9] [mg/L]	MIC [10] [mg/L]	MIC [11] [mg/L]	MIC [12] [mg/L]	MIC [13] [mg/L]	MIC [14] [mg/L]	MIC [15] [mg/L]	MIC [16] [mg/L]	MIC [17] [mg/L]	MIC [18] [mg/L]	MIC [19] [mg/L]	MIC [20] [mg/L]	further results
CCO/N=C1\CN(c2c(F)cc3c(=O)c(C(=O)O)cn(C4CC4)c3c2OC)CC1/C(N)=N\OCC (stereo not given)	0.5 (≈ 1.02 µM)	64 (≈ 131 µM)	64 (≈ 131 µM)	0.5 (≈ 1.02 µM)	1 (≈ 2.04 µM)	1 (≈ 2.04 µM)	0.5 (≈ 1.02 µM)	0.5 (≈ 1.02 µM)	64 (≈ 131 µM)	1 (≈ 2.04 µM)	64 (≈ 131 µM)	64 (≈ 131 µM)	64 (≈ 131 µM)	64 (≈ 131 µM)	16 (≈ 32.7 µM)	64 (≈ 131 µM)	64 (≈ 131 µM)	64 (≈ 131 µM)	32 (≈ 65.4 µM)	64 (≈ 131 µM)	MIC [21]: 16 mg/L (≈ 32.7 µM); MIC [22]: 64 mg/L (≈ 131 µM); MIC [23]: 64 mg/L (≈ 131 µM); MIC [24]: 64 mg/L (≈ 131 µM); MIC [25]: 64 mg/L (≈ 131 µM)
CO/N=C1\CN(c2c(F)cc3c(=O)c(C(=O)O)cn(C4CC4)c3c2OC(F)F)CC1/C(N)=N\O (stereo not given)	0.125 (≈ 0.259 µM)	0.125 (≈ 0.259 µM)	0.25 (≈ 0.517 µM)	4 (≈ 8.27 µM)	0.25 (≈ 0.517 µM)	0.5 (≈ 1.03 µM)	0.25 (≈ 0.517 µM)	0.25 (≈ 0.517 µM)	4 (≈ 8.27 µM)	4 (≈ 8.27 µM)	> 128	> 128	> 128	> 128	128 (≈ 265 µM)	> 128	> 128	> 128	64 (≈ 132 µM)	> 128	MIC [21]: 128 mg/L (≈ 265 µM); MIC [22]: > 128 mg/L; MIC [23]: > 128 mg/L; MIC [24]: > 128 mg/L; MIC [25]: > 128 mg/L
CCO/N=C(/N)C1CN(c2c(F)cc3c(=O)c(C(=O)O)cn(CCF)c3c2F)C/C1=N\OC (stereo not given)	0.25 (≈ 0.533 µM)	0.25 (≈ 0.533 µM)	0.25 (≈ 0.533 µM)	0.25 (≈ 0.533 µM)	0.125 (≈ 0.266 µM)	0.25 (≈ 0.533 µM)	0.5 (≈ 1.07 µM)	0.25 (≈ 0.533 µM)	8 (≈ 17 µM)	1 (≈ 2.13 µM)	> 128	> 128	> 128	> 128	> 128	> 128	> 128	> 128	2 (≈ 4.26 µM)	> 128	MIC [21]: > 128 mg/L; MIC [22]: > 128 mg/L; MIC [23]: > 128 mg/L; MIC [24]: > 128 mg/L; MIC [25]: > 128 mg/L
CCO/N=C1\CN(c2c(F)cc3c(=O)c(C(=O)O)cn(C4CC4)c3c2OC)CC1/C(N)=N\OC (stereo not given)	0.5 (≈ 1.05 µM)	0.25 (≈ 0.526 µM)	0.25 (≈ 0.526 µM)	0.5 (≈ 1.05 µM)	0.125 (≈ 0.263 µM)	0.125 (≈ 0.263 µM)	0.25 (≈ 0.526 µM)	0.25 (≈ 0.526 µM)	4 (≈ 8.41 µM)	4 (≈ 8.41 µM)	> 128	> 128	0.25 (≈ 0.526 µM)	0.5 (≈ 1.05 µM)	> 128	> 128	> 128	> 128	4 (≈ 8.41 µM)	> 128	MIC [21]: > 128 mg/L; MIC [22]: > 128 mg/L; MIC [23]: > 128 mg/L; MIC [24]: > 128 mg/L; MIC [25]: > 128 mg/L
CCO/N=C1\CN(c2c(F)cc3c(=O)c(C(=O)O)cn4c3c2OC[C@@H]4C)CC1/C(N)=N\O (stereo not given in full)	0.25 (≈ 0.559 µM)	0.25 (≈ 0.559 µM)	0.25 (≈ 0.559 µM)	0.5 (≈ 1.12 µM)	0.25 (≈ 0.559 µM)	0.5 (≈ 1.12 µM)	0.25 (≈ 0.559 µM)	0.25 (≈ 0.559 µM)	> 128	16 (≈ 35.8 µM)	> 128	> 128	> 128	> 128	> 128	> 128	> 128	> 128	16 (≈ 35.8 µM)	> 128	MIC [21]: 32 mg/L (≈ 71.5 µM); MIC [22]: 64 mg/L (≈ 143 µM); MIC [23]: > 128 mg/L; MIC [24]: > 128 mg/L; MIC [25]: 64 mg/L (≈ 143 µM)
CCO/N=C1\CN(c2nc3c(cc2F)c(=O)c(C(=O)O)cn3-c2ccc(F)cc2F)CC1/C(N)=N\OCC (stereo not given)	0.06 (≈ 0.113 µM)	32 (≈ 60.1 µM)	0.06 (≈ 0.113 µM)	0.06 (≈ 0.113 µM)	0.06 (≈ 0.113 µM)	64 (≈ 120 µM)	32 (≈ 60.1 µM)	32 (≈ 60.1 µM)	128 (≈ 240 µM)	128 (≈ 240 µM)	128 (≈ 240 µM)	128 (≈ 240 µM)	128 (≈ 240 µM)	128 (≈ 240 µM)	16 (≈ 30 µM)	128 (≈ 240 µM)	128 (≈ 240 µM)	16 (≈ 30 µM)	128 (≈ 240 µM)	128 (≈ 240 µM)	MIC [21]: 64 mg/L (≈ 120 µM); MIC [22]: 128 mg/L (≈ 240 µM); MIC [23]: 128 mg/L (≈ 240 µM); MIC [24]: 128 mg/L (≈ 240 µM); MIC [25]: 128 mg/L (≈ 240 µM)
